From PubChem
Hsp70 activator = switches on Hsp70 transcription. HeLa Hsp70 promoter luciferase reporter, luminescence; scaled: vehicle 0, proteasome-inhibitor control 100%. activation, % at 10 µM. 0.04% of 200,000 active;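 active = activation above the mean across all tested compounds plus 3 SD, cutoff set per campaign, cut at about 5.5% in these data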;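 note: 100% = MG132 at 30 µM as the positive control and 0% = DMSO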
S1P3 antagonist = antagonists of human S1P3 receptor; Q99500; CHO S1P3 NFAT-BLA reporter, FRET fluorescence, antagonist mode; 0.27% of 170,000 active; inhibition, % at 4.98 µM;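 active = inhibition above the plate cutoff, the mean inhibition of test wells on that plate plus 3 SD, cut at about 28% in these data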;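 note: cells challenged with S1P at its EC80 of 0.8 µM; blue over green emission ratio from cleaved BLA substrate after 4 h stimulation; 0% = S1P-stimulated wells and 100% = unstimulated DMSO-only wells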
Target sequence (Q99500 whole entry, looked up): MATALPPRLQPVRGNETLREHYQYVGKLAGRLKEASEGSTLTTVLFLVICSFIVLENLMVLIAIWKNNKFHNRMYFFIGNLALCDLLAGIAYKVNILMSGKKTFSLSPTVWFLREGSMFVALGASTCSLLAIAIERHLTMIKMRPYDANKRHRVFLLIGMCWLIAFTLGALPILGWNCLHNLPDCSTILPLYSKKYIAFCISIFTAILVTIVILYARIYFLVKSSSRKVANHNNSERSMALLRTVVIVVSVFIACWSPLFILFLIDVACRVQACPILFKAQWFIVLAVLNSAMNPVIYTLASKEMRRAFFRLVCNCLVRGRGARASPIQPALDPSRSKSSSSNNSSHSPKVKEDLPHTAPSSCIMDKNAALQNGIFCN
MDM2 E3 inh = Mdm2 E3 ligase (human) inhibition. Q00987. cell-based MDM2 ubiquitination luciferase reporter, 2 h; 0 = plate control, 100 = twice control, blank-subtracted. signal enhancement, % at 5 µM. 0.11% of 210,000 active;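 active = signal enhancement of 30% or more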;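 note: luminescence tracks abundance of the self-degrading MDM2-luciferase fusion protein; higher signal means inhibition of MDM2 E3 ligase activity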
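Timing – 2 h compound exposure at 37 °C · Assay system – mammalian cells stably expressing self-ubiquitinating, self-degrading MDM2 E3–luciferase fusion · Amount – 2000 cells seeded into each well · Measure – % luminescence enhancement versus blank-corrected plate control mean · Measured by – SteadyLite luminescence, 15 min reagent step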
CHOP inhibitor = blocks CHOP induction under ER stress. CHO-K1 CHOP-promoter luciferase, tunicamycin-induced, 15-18 h. inhibition, % at 10 µM. 3.8% of 220,000 active;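 active = compounds that reduced the stress-induced luciferase reporter signal by more than about 70% of percent inhibition, limit read from the data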;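 note: 0% = tunicamycin plus vehicle and 100% = wells without tunicamycin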
An asterisk follows results filed as active; nt = no result shown. Sampled rows, rich in hits. Any-hit rate of the full collection: about 4%.

SMILES	Hsp70 activator	S1P3 antagonist	MDM2 E3 inh	CHOP inhibitor
COc1ccc(-n2sc3c(c2=S)-c2cc(OC)ccc2NC3(C)C)cc1	0	nt	-5	91*
Cc1ccc(C(O)(c2ccccc2)c2ccccc2C(C)N(C)C)c(C)c1 (configuration not stated)	0	nt	-17	96*
O=C(Cn1cc2c(n1)CCCCC2)NC1CCCCCC1	0	-22	-6	6
Cc1ccc(OCCCC(=O)Nc2ccc(Br)cc2)cc1	0	nt	-12	74*
COc1cccc(NC(=O)c2nnn(Cc3ccc(Br)cc3F)c2N)c1	0	-24	-2	73*
CC(C)OP(=O)(OC(C)C)C(O)c1cccc([N+](=O)[O-])c1 (configuration not stated)	nt	4	nt	-8
COc1ccc(CCNC(=O)Cn2cc(C(F)(F)F)cc(Cl)c2=O)cc1OC	0	1	-1	-4
CO/N=C/c1ccc(N2CCN(C(=O)c3ccc(C)cc3)CC2)c([N+](=O)[O-])c1	0	nt	1	73*
CN(C)S(=O)(=O)c1cccc(NC(=O)COC(=O)COc2ccccc2[N+](=O)[O-])c1	0	-3	-5	10
Cc1[nH]n(-c2ccccc2)c(=O)c1/C=N/NC(=O)C(C)C	0	-29	-1	76*
CCOc1ccccc1Nc1nc(-c2sc(NC(=O)c3cccc(Cl)c3)nc2C)cs1	0	nt	-53	76*
Cc1ccc(S(=O)(=O)Nc2ccc(-c3csc(-c4ccccc4)n3)cc2)cc1	0	-1	nt	94*
CCOc1cc(-c2nc(-c3ccc(C)nc3OC)no2)cc(OCC)c1OCC	0	-15	-6	77*
COc1ccc2nc(NC(=O)c3cc(C)oc3C)sc2c1	0	nt	nt	9
COc1cccc(OCCCOc2ccccc2C(C)C)c1	0	nt	-28	71*
COc1ccccc1-n1cnc2cc(NS(=O)(=O)c3ccc(Br)cc3)ccc21	0	nt	1	79*
CC(=O)C1=C(C)NC(C)=C(C(C)=O)C1c1ccc(-c2ccccc2Cl)o1	0	-12	-16	19
Cc1ccc2nc(NC3=NC(CC(=O)O)C(=O)N3)nc(C)c2c1 (configuration not stated)	0	-8	-2	12
Nn1cnc2c(c1=O)C1(CCCCC1)Cc1ccccc1-2	0	9	nt	34
CCCOc1ccc(S(=O)(=O)NNC(=O)c2cc3ccccc3o2)cc1	0	-5	nt	3
CCCCS(=O)(=O)/C=C\C1C2C=CC(C2)C1S(=O)(=O)CCCC (configuration not stated)	0	-26	-11	9
O=C(CCC(=O)Nc1ccc(F)cc1)N/N=C/c1ccccc1O	0	2	-11	29
O=c1ccc(/C=C/c2ccccc2)nn1Cc1ccc(F)cc1	0	0	-34	80*
OC(CN1C2=NCCCN2c2ccccc21)c1ccc(Cl)cc1 (configuration not stated)	0	82*	-38	18
Cc1cc(C)n2nc(C(=O)NC3CCCc4ccccc43)nc2n1 (configuration not stated)	0	2	-21	7
SMILES	Hsp70 activator	S1P3 antagonist	MDM2 E3 inh	CHOP inhibitor
CC(O)(CS(=O)(=O)Cc1ccc(Cl)cc1)C(=O)Nc1cccc(C(F)(F)F)c1 (configuration not stated)	0	nt	-15	6
O=C1c2ccccc2-c2nnc(-c3ccccc3)cc21	0	nt	-49	73*
O=C(COc1ccc(-c2ccccc2)cc1)N/N=C/c1ccccc1Br	0	nt	-5	-29
CCCc1sc(N/N=C/c2ccccn2)nc1-c1ccc(F)cc1	0	nt	-9	87*
COc1cccc(-c2nnc3n2N=C(C(C)(C)C)CS3)c1	0	nt	-36	75*
CC(=O)N/N=C/c1c(C)[nH]n(-c2ccccc2)c1=O	0	-5	-29	56
CC(C)C(=O)Nc1ccc(C(=O)Nc2nnc(C(C)C)s2)cc1	0	2	-6	-8
Cc1cc(C(=O)OC(C)C(=O)Nc2nc(-c3ccccc3)cs2)c(C)o1 (configuration not stated)	0	nt	-33	45
CCCCc1nn(-c2cc(Cl)ccc2OC)c2c1C(=O)CC(C)(C)C2	0	nt	-2	81*
Cc1ccccc1Cn1nnc(C(=O)Nc2cccc(C)c2C)c1N	0	36	1	26
CCOc1nc(NCCO)nc(Nc2cc(Cl)ccc2OC)n1	0	-8	-19	11
O=C(NC12CC3CC(CC(C3)C1)C2)C1CC(=O)N(c2ccc(Br)cc2)C1 (configuration not stated)	0	nt	-10	70*
